Reference: ChEMBL document CHEMBL4028903 (J Med Chem, 2017)
Calls of active or inactive are those of the source. The rule behind the calls is not given here.

What was measured:
[1] = Cmax in rat at 10 mg/kg, po administered via gavage by LC-MS/MS analysis; assay type: ADME, organism-based; parameters: dose 10 mg/kg, route oral; conditions: in vivo
In short: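 Rats were dosed IV as a solution in 75% PEG300:25% D5W, or orally as a suspension in 0.5% methylcellulose, 0.5% Tween80 and 99% water.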

[2] = tested on: Rattus norvegicus; experiment: In vivo agonist activity at FXR in po dosed Sprague-Dawley rat assessed as induction of BSEP mRNA level in liver administered as single dose after 7 hrs post dose by qPCR analysis; assay type: functional, organism-based
[3] = tested on: Rattus norvegicus; experiment: In vivo agonist activity at FXR in Sprague-Dawley rat assessed as downregulation of CYP8B1 mRNA level in liver at 0.003 mg/kg, po qd for 14 days measured 7 hrs post last dose on day 14 by qPCR analysis; assay type: functional, organism-based
[4] = tested on: Rattus norvegicus; experiment: In vivo agonist activity at FXR in po dosed Sprague-Dawley rat assessed as induction of SHP mRNA level in liver administered once daily for 14 days measured 7 hrs post last dose on day 14 by qPCR analysis; assay type: functional
[5] = tested on: Rattus norvegicus; experiment: In vivo agonist activity at FXR in po dosed Sprague-Dawley rat assessed as reduction in serum triglyceride level administered once daily for 14 days measured 24 hrs post last dose; assay type: functional, organism-based
[6] = Drug uptake in Sprague-Dawley rat plasma at 0.3 mg/kg, po qd administered via gavage measured 7 hrs post last dose on day 14 by LC-MS/MS analysis; assay type: ADME, organism-based
[7] = Drug uptake in Sprague-Dawley rat plasma at 0.3 mg/kg, po qd administered via gavage measured 1 hr post last dose on day 14 by LC-MS/MS analysis; assay type: ADME, organism-based
[8] = Drug uptake in Sprague-Dawley rat liver at 0.1 mg/kg, po qd administered via gavage measured 7 hrs post last dose on day 14 by LC-MS/MS analysis; assay type: ADME, organism-based; conditions: read-out: Drug uptake
In short: (§1)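 Drug concentration in liver was quantified from tissue homogenates, so these are total levels. Unbound liver concentration was not determined.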

[9] = Drug uptake in Sprague-Dawley rat plasma at 0.1 mg/kg, po qd administered via gavage measured 7 hrs post last dose on day 14 by LC-MS/MS analysis; assay type: ADME, organism-based
[10] = Drug uptake in Sprague-Dawley rat liver at 0.03 mg/kg, po qd administered via gavage measured 7 hrs post last dose on day 14 by LC-MS/MS analysis; assay type: ADME, organism-based; conditions: read-out: Drug uptake; in short: as §1
[11] = Drug uptake in Sprague-Dawley rat liver at 0.01 mg/kg, po qd administered via gavage measured 1 hr post last dose on day 14 by LC-MS/MS analysis; assay type: ADME, organism-based; conditions: read-out: Drug uptake; in short: as §1
[12] = Drug uptake in Sprague-Dawley rat plasma at 0.003 mg/kg, po qd administered via gavage measured 1 hr post last dose on day 14 by LC-MS/MS analysis; assay type: ADME, organism-based
[13] = tested on: Rattus norvegicus; experiment: Dose normalized AUC (0 to 24 hrs) in Sprague-Dawley rat at 0.3 mg/kg, po qd administered via gavage measured on day 1 by LC-MS/MS analysis; assay type: ADME, organism-based; conditions: in vivo
[14] = tested on: Rattus norvegicus; experiment: Dose normalized AUC (0 to 24 hrs) in Sprague-Dawley rat at 0.1 mg/kg, po qd administered via gavage measured on day 1 by LC-MS/MS analysis; assay type: ADME, organism-based; conditions: in vivo
[15] = tested on: Rattus norvegicus; experiment: Dose normalized AUC (0 to 24 hrs) in Sprague-Dawley rat at 0.03 mg/kg, po qd administered via gavage measured on day 11 by LC-MS/MS analysis; assay type: ADME, organism-based; conditions: in vivo
[16] = AUC (0 to 24 hrs) in Sprague-Dawley rat at 1 mg/kg, po qd administered via gavage measured on day 1 by LC-MS/MS analysis; assay type: ADME, organism-based; parameters: dose 1 mg/kg, time < 24 hr, route oral; conditions: in vivo
[17] = Cmax in Sprague-Dawley rat at 3 mg/kg, po qd administered via gavage measured on day 11 by LC-MS/MS analysis; assay type: ADME, organism-based; parameters: dose 3 mg/kg, route oral; conditions: in vivo
[18] = Cmax in Sprague-Dawley rat at 0.3 mg/kg, po qd administered via gavage measured on day 11 by LC-MS/MS analysis; assay type: ADME, organism-based; parameters: dose 0.3 mg/kg, route oral; conditions: in vivo
[19] = Cmax in Sprague-Dawley rat at 0.1 mg/kg, po qd administered via gavage measured on day 1 by LC-MS/MS analysis; assay type: ADME, organism-based; parameters: dose 0.1 mg/kg, route oral; conditions: in vivo
[20] = Cmax in Sprague-Dawley rat at 0.003 mg/kg, po qd administered via gavage measured on day 1 by LC-MS/MS analysis; assay type: ADME, organism-based; parameters: dose 0.003 mg/kg, route oral; conditions: in vivo
[21] = molecular target: T1, G-protein coupled bile acid receptor 1 (Homo sapiens, UniProt Q8TDU6); experiment: Agonist activity at human TGR5
T1 sequence (Q8TDU6 whole entry): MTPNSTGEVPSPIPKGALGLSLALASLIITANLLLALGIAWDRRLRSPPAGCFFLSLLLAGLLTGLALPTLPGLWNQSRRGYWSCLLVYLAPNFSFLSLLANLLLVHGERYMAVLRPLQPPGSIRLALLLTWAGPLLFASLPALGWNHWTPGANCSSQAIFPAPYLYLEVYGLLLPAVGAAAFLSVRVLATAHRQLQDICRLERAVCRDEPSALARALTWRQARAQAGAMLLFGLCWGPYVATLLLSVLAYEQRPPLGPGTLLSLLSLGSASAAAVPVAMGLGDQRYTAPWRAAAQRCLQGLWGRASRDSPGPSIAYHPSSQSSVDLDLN

[22] = Volume of distribution at steady state in mouse at 5 mg/kg, iv or 10 mg/kg, po administered via gavage by LC-MS/MS analysis; assay type: ADME, organism-based; conditions: in vivo, read-out: Vdss
In short: (§2)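 IV dosing used a solution in 75% PEG300:25% D5W for mouse and rat, and a solution in 20% PEG300, 5% solutol, 75% carbonate buffer pH 8 for dog. PO dosing used a suspension in 0.5% methylcellulose, 0.5% Tween80, 99% water for all three species.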

[23] = Volume of distribution at steady state in rat at 3 mg/kg, iv or 1 mg/kg, po administered via gavage by LC-MS/MS analysis; assay type: ADME, organism-based; conditions: in vivo, read-out: Vdss; in short: as §2
[24] = Volume of distribution at steady state in dog at 0.5 mg/kg, iv or 2 mg/kg, po administered via gavage by LC-MS/MS analysis; assay type: ADME, organism-based, Canis lupus familiaris; conditions: in vivo, read-out: Vdss; in short: as §2
[25] = Oral bioavailability in dog at 2 mg/kg administered via gavage by LC-MS/MS analysis; assay type: ADME, organism-based, Canis lupus familiaris; conditions: in vivo; in short: as §2
[26] = Protein binding in rat plasma at 3 mg/kg, iv or 1 mg/kg, po administered via gavage by LC-MS/MS analysis; assay type: ADME, organism-based; conditions: read-out: PPB
[27] = Protein binding in dog plasma at 0.5 mg/kg, iv or 2 mg/kg, po administered via gavage by LC-MS/MS analysis; assay type: ADME, organism-based, Canis lupus familiaris; conditions: read-out: PPB
[28] = Drug uptake in Sprague-Dawley rat plasma at 1 mg/kg, po qd administered via gavage measured 7 hrs post last dose on day 14 by LC-MS/MS analysis; assay type: ADME, organism-based
[29] = Drug uptake in Sprague-Dawley rat liver at 1 mg/kg, po qd administered via gavage measured 7 hrs post last dose on day 14 by LC-MS/MS analysis; assay type: ADME, organism-based; conditions: read-out: Drug uptake; in short: as §1
[30] = Drug uptake in Sprague-Dawley rat plasma at 3 mg/kg, po qd administered via gavage measured 7 hrs post last dose on day 14 by LC-MS/MS analysis; assay type: ADME, organism-based
[31] = tested on: Rattus norvegicus; experiment: In vivo agonist activity at FXR in po dosed Sprague-Dawley rat assessed as induction of BSEP mRNA level in liver administered as single dose measured 7 hrs post dose by qPCR analysis

**Q.** Which results are given for `O=C(O)c1cc(F)c2nc(N3C4CCC3CC(OCc3c(-c5ccccc5OC(F)(F)F)noc3C3CC3)C4)sc2c1` (stereo unspecified)?
**A.** Cmax [1]: 2280 nM; Activity [2]: Dose-dependent effect; Activity [3]: Active; ED50 [4]: 0.02 mg/kg; Activity [5]: Dose-dependent effect; concentration at 7 h [6]: 13.8 nM; concentration at 1 h [7]: 6.84 nM; concentration at 7 h [8]: 45 nM; concentration at 7 h [9]: 4.89 nM; concentration at 7 h [10]: 9.74 nM; concentration at 1 h [11]: 8.35 nM; concentration at 1 h [12]: 0.2 nM; AUC/dose [13]: 390 nM·h; AUC/dose [14]: 410 nM·h; AUC/dose [15]: 658 nM·h; AUC(0-t) at 24 h [16]: 0.461 µM·h; Cmax [17]: 127 nM; Cmax [18]: 14.8 nM; Cmax [19]: 4.6 nM; Cmax [20]: 0.15 nM; EC50 [21]: > 10 µM; Vd [22]: 0.7 L/kg; Vd [23]: 0.72 L/kg; Vd [24]: 0.46 L/kg; bioavailability [25]: 10%; fraction unbound [26]: 0.001; fraction unbound [27]: 0.001; concentration at 7 h [28]: 40.5 nM; concentration at 7 h [29]: 230 nM; concentration at 7 h [30]: 115 nM; Activity [31]: Dose-dependent effect
